Test results reported in ChEMBL document CHEMBL5154945, “Discovery and Optimization of Pyrrolopyrimidine Derivatives as Selective Disruptors of the Perinucleolar Compartment, a Marker of Tumor Progression toward Metastasis” (J Med Chem, 2022).
Active and inactive are the calls of the source. No cut-off for these calls is given here.

How the values were obtained:
[1] = biological target: Muscarinic acetylcholine receptor M4 (Homo sapiens) (UniProt P08173); assay: Binding affinity to M4 receptor (unknown origin) at 10000 nM by radioligand displacement assay relative to control
[2] = mouse, in vivo, ip, 50 mg/kg, 48 h
[3] = biological target: Sodium-dependent dopamine transporter (Homo sapiens, UniProt Q01959); assay: Binding affinity to DAT receptor (unknown origin) by radioligand displacement assay
[4] = system: TK-10; assay: Anticancer activity against human TK-10 cells assessed as cell growth inhibition; type: functional, cell-based; settings: dose 1-100 µM, DDE = dose-dependent effect
[5] = system: DU-145; assay: Anticancer activity against human DU-145 cells assessed as cell growth inhibition; type: functional, cell-based; settings: dose 1-100 µM, DDE = dose-dependent effect
[6] = system: HL-60(TB); assay: Anticancer activity against human HL-60(TB) cells assessed as cell growth inhibition; type: functional, cell-based; settings: dose 1-100 µM, DDE = dose-dependent effect
[7] = biological target: Beta-1 adrenergic receptor (Homo sapiens) (UniProt P08588); assay: Binding affinity to beta1 receptor (unknown origin) at 10000 nM by radioligand displacement assay relative to control
[8] = system: LOX IMVI; assay: Anticancer activity against human LOX IMVI cells assessed as cell growth inhibition; type: functional, cell-based; settings: dose 1-100 µM, DDE = dose-dependent effect
[9] = system: SK-MEL-28; assay: Anticancer activity against human SK-MEL-28 cells assessed as cell growth inhibition; type: functional, cell-based; settings: dose 1-100 µM, DDE = dose-dependent effect
[10] = biological target: 5-hydroxytryptamine receptor 2C (Homo sapiens) (UniProt P28335); assay: Binding affinity to 5-HT2C receptor (unknown origin) at 10000 nM by radioligand displacement assay relative to control
[11] = biological target: Sigma intracellular receptor 2 (Homo sapiens, UniProt Q5BJF2); assay: Binding affinity to sigma2 receptor (unknown origin) by radioligand displacement assay
[12] = biological target: Alpha-1D adrenergic receptor (Homo sapiens, UniProt P25100); assay: Binding affinity to alpha1D receptor (unknown origin) by radioligand displacement assay
[13] = system: CAKI-1; assay: Anticancer activity against human CAKI-1 cells assessed as cell growth inhibition; type: functional, cell-based; settings: dose 1-100 µM, DDE = dose-dependent effect
[14] = Cmax in female BALB/c mouse at 25 mg/kg, ip at 30 min by L-MS/MS analysis; type: ADME, organism-based; parameters: dose 25 mg/kg, time 30 min, route ip; settings: in vivo, 0.5 h
How it was run: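 Fed female BALB/c mice, about 6–8 weeks old and 25–30 g, received a single IP dose of 5 or 25 mpk in NMP/PEG400/HP-β-CD aqueous vehicle (0.5 mg/mL for the 5 mpk dose). Three mice per time point were sampled up to 48 h by retro-orbital bleed under isoflurane into K2EDTA. Plasma was spun at 2000 g, 4 °C, frozen at -80 °C, and assayed by LC/MS/MS.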

[15] = system: SK-MEL-2; assay: Anticancer activity against human SK-MEL-2 cells assessed as cell growth inhibition; type: functional, cell-based; settings: dose 1-100 µM, DDE = dose-dependent effect
[16] = biological target: 5-hydroxytryptamine receptor 2A (Homo sapiens) (UniProt P28223); assay: Binding affinity to 5-HT2A receptor (unknown origin) at 10000 nM by radioligand displacement assay relative to control
[17] = biological target: Sodium-dependent noradrenaline transporter (Homo sapiens) (UniProt P23975); assay: Binding affinity to NET receptor (unknown origin) at 10000 nM by radioligand displacement assay relative to control
[18] = system: Malme-3M; assay: Anticancer activity against human Malme-3M cells assessed as cell growth inhibition; type: functional, cell-based; settings: dose 1-100 µM, DDE = dose-dependent effect
[19] = system: UACC-62; assay: Anticancer activity against human UACC-62 cells assessed as cell growth inhibition; type: functional, cell-based; settings: dose 1-100 µM, DDE = dose-dependent effect
[20] = biological target: D(2) dopamine receptor (Homo sapiens) (UniProt P14416); assay: Binding affinity to D2 receptor (unknown origin) at 10000 nM by radioligand displacement assay relative to control
[21] = system: NCI/ADR-RES; assay: Anticancer activity against human NCI/ADR-RES cells assessed as cell growth inhibition; type: functional, cell-based; settings: dose 1-100 µM, DDE = dose-dependent effect
[22] = system: PC-3M; assay: Cytotoxicity against human PC-3M cells expressing PTB/GFP fusion protein assessed as reduction in ATP level at 20 uM and measured after 24 to 48 hrs by ATPlite luminescence assay; type: toxicity, cell-based; settings: time 24-48 hrs
[23] = system: MOLT-4; assay: Anticancer activity against human MOLT-4 cells assessed as cell growth inhibition; type: functional, cell-based; settings: dose 1-100 µM, DDE = dose-dependent effect
[24] = biological target: Histamine H2 receptor (Homo sapiens) (UniProt P25021); assay: Binding affinity to H2 receptor (unknown origin) at 10000 nM by radioligand displacement assay relative to control
[25] = biological target: Alpha-2A adrenergic receptor (Homo sapiens) (UniProt P08913); assay: Binding affinity to alpha2A receptor (unknown origin) at 10000 nM by radioligand displacement assay relative to control
[26] = system: EKVX; assay: Anticancer activity against human EKVX cells assessed as cell growth inhibition; type: functional, cell-based; settings: dose 1-100 µM, DDE = dose-dependent effect
[27] = system: PC-3M; assay: Antiproliferative activity against human PC-3M cells expressing PTB/GFP fusion protein assessed as cell growth inhibition at 0.1 to 10 uM and measured every four hrs for 130 hrs by IncuCyte zoom live cell analysis; type: functional, cell-based; settings: dose 0.1-10 µM
How it was run: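 PC3M cells stably expressing GFP-PTB, grown in DMEM with 10% FBS and 1% penicillin/streptomycin, seeded at 1.25×10^4 cells/ml in 384-well plates and left overnight at 37 °C, 5% CO2. Compound added in DMEM to give 11 final concentrations from 10 nM to 20 μM. Brightfield images were taken every 4 h for about 130 h and scored as percent confluence.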

[28] = system: HCT-15; assay: Anticancer activity against human HCT-15 cells assessed as cell growth inhibition; type: functional, cell-based; settings: dose 1-100 µM, DDE = dose-dependent effect
[29] = biological target: 5-hydroxytryptamine receptor 7 (Homo sapiens) (UniProt P34969); assay: Binding affinity to 5-HT7 receptor (unknown origin) at 10000 nM by radioligand displacement assay relative to control
[30] = biological target: Muscarinic acetylcholine receptor M5 (Homo sapiens) (UniProt P08912); assay: Binding affinity to M5 receptor (unknown origin) at 10000 nM by radioligand displacement assay relative to control
[31] = system: MDA-MB-468; assay: Anticancer activity against human MDA-MB-468 cells assessed as cell growth inhibition; type: functional, cell-based; settings: dose 1-100 µM, DDE = dose-dependent effect
[32] = biological target: 5-hydroxytryptamine receptor 1A (Homo sapiens) (UniProt P08908); assay: Binding affinity to 5-HT1A receptor (unknown origin) at 10000 nM by radioligand displacement assay relative to control
[33] = mouse, in vivo, ip, 50 mg/kg, 48 h; remark: listed apart in the source
[34] = system: HCC 2998; assay: Anticancer activity against human HCC 2998 cells assessed as cell growth inhibition; type: functional, cell-based; settings: dose 1-100 µM, DDE = dose-dependent effect
[35] = system: SK-MEL-5; assay: Anticancer activity against human SK-MEL-5 cells assessed as cell growth inhibition; type: functional, cell-based; settings: dose 1-100 µM, DDE = dose-dependent effect
[36] = system: PC-3M; assay: Antiproliferative activity against human PC-3M cells expressing PTB/GFP fusion protein assessed as disruption of RNA synthesis marker RP-194 at 1 uM and measured after 1 hr by DAPI staining based immunofluorescence microscopy; type: functional, cell-based
How it was run: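 50,000 PC3M cells on chamber slides were treated with 1 μM compound for 1 h at 37 °C, then fixed in 4% paraformaldehyde for 15 min, permeabilized with 0.3% Triton X-100 and blocked in 3% BSA. Primary antibodies were anti-RPA194 (1:200) and anti-NOPP140 (1:100), overnight at 4 °C, followed by secondary antibodies and DAPI mounting. Confocal images at 63×, three images of about 200 cells per group; counts of bright objects were normalized to DAPI-stained nuclei.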

[37] = system: RXF 393; assay: Anticancer activity against human RXF 393 cells assessed as cell growth inhibition; type: functional, cell-based; settings: dose 1-100 µM, DDE = dose-dependent effect

Chain of Sodium-dependent noradrenaline transporter (Homo sapiens) (P23975 whole entry): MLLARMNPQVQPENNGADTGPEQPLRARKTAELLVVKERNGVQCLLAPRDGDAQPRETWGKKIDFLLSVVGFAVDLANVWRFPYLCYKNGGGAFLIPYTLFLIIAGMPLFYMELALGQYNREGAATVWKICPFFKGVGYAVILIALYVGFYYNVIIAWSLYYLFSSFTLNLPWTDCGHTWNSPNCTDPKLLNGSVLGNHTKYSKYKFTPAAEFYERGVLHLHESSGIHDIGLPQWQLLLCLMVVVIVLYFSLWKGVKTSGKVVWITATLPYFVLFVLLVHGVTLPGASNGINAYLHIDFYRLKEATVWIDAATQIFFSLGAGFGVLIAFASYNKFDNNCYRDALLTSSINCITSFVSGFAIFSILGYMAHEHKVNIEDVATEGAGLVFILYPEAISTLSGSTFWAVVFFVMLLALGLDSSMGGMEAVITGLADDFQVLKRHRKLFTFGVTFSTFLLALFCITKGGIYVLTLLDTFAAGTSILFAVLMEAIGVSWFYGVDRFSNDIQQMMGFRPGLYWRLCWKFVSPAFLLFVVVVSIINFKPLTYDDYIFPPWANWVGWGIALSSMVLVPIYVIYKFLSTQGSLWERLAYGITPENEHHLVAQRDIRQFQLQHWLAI
Chain of Histamine H2 receptor (Homo sapiens) (P25021 whole entry): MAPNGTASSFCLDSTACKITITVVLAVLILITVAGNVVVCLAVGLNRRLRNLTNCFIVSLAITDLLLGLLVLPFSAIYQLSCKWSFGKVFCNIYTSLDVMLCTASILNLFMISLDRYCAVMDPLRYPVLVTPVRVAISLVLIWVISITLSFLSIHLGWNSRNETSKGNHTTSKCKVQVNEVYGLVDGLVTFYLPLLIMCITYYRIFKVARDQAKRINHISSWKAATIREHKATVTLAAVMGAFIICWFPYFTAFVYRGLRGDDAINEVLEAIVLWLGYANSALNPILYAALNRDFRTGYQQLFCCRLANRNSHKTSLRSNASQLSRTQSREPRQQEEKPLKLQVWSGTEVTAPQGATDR
Chain of 5-hydroxytryptamine receptor 1A (Homo sapiens) (P08908 whole entry): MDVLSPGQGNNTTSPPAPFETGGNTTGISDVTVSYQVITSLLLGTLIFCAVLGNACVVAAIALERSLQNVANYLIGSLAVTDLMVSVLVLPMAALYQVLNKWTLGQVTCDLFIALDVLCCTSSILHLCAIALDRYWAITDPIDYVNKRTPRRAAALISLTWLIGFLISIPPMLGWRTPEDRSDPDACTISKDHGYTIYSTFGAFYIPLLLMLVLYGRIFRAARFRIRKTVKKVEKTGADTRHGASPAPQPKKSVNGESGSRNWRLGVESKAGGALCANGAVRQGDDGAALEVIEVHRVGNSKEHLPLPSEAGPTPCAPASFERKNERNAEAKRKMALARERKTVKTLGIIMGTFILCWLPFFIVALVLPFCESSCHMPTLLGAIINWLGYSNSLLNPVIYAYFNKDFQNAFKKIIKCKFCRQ
Chain of Alpha-1D adrenergic receptor (P25100 whole entry): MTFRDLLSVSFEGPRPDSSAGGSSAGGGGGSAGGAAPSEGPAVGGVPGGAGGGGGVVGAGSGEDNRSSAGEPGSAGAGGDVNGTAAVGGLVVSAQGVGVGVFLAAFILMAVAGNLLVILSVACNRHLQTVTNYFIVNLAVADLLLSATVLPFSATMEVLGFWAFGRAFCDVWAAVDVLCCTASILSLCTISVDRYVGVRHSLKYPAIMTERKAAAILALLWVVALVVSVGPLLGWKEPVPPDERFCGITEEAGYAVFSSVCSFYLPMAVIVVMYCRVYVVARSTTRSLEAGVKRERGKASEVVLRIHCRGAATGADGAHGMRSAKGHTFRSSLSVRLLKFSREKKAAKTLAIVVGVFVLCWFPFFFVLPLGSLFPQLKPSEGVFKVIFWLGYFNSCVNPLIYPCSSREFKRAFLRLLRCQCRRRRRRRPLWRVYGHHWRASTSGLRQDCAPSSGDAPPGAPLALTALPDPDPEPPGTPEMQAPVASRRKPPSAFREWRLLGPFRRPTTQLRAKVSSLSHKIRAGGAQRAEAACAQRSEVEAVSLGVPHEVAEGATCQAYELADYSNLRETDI
Chain of Beta-1 adrenergic receptor (Homo sapiens) (P08588 whole entry, looked up): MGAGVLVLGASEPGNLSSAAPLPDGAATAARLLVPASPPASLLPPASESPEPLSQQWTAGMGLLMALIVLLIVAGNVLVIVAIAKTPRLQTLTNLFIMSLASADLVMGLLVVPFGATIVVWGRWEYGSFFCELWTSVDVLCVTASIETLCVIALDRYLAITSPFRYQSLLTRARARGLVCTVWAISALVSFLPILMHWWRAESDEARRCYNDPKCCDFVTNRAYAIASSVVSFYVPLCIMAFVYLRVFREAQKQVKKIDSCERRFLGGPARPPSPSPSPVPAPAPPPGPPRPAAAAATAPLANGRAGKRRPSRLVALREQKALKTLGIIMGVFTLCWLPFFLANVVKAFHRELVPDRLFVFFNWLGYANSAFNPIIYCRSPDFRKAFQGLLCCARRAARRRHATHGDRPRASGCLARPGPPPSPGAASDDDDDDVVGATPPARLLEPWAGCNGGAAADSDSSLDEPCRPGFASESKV
Chain of 5-hydroxytryptamine receptor 2A (Homo sapiens) (P28223 whole entry): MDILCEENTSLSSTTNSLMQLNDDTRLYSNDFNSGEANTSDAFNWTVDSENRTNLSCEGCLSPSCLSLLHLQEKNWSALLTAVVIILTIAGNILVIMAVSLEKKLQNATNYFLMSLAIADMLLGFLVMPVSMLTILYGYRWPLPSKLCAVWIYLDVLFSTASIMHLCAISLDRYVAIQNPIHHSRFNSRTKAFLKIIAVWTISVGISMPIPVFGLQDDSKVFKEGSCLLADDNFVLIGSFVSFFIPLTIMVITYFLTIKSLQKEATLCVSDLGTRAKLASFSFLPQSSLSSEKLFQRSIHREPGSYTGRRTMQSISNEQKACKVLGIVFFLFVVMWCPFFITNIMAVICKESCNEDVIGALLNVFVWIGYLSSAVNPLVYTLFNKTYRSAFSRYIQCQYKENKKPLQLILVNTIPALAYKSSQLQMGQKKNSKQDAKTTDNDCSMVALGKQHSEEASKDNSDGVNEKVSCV
Chain of D(2) dopamine receptor (Homo sapiens) (P14416 whole entry): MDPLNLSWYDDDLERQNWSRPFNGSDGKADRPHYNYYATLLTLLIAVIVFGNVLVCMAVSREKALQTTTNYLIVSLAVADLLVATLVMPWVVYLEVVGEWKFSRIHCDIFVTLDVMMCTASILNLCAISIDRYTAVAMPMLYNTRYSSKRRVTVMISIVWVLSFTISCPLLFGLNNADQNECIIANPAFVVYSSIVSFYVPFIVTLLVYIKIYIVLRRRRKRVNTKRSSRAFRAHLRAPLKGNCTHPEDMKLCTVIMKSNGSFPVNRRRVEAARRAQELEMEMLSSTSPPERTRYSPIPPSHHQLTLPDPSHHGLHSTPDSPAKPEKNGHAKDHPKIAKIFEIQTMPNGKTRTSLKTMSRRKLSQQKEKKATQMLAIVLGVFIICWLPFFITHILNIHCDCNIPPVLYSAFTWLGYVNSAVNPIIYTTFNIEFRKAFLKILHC
Chain of Sodium-dependent dopamine transporter (Q01959 whole entry): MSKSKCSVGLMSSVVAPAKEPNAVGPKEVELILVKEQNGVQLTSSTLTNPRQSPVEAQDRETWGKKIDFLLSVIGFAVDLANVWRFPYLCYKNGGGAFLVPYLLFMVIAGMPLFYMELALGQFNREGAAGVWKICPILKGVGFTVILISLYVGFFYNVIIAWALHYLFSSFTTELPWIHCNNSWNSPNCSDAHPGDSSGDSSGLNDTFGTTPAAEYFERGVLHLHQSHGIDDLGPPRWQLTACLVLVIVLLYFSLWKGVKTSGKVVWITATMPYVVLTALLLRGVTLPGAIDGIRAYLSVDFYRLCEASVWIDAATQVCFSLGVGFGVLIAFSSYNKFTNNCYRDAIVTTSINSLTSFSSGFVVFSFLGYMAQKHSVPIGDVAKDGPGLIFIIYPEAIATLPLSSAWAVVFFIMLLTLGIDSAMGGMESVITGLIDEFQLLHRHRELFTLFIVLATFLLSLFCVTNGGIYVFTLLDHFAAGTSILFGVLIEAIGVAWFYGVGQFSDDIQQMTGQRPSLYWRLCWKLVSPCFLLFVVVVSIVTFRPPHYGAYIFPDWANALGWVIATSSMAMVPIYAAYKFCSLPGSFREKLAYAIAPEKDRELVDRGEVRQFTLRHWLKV
Chain of Muscarinic acetylcholine receptor M5 (Homo sapiens) (P08912 whole entry): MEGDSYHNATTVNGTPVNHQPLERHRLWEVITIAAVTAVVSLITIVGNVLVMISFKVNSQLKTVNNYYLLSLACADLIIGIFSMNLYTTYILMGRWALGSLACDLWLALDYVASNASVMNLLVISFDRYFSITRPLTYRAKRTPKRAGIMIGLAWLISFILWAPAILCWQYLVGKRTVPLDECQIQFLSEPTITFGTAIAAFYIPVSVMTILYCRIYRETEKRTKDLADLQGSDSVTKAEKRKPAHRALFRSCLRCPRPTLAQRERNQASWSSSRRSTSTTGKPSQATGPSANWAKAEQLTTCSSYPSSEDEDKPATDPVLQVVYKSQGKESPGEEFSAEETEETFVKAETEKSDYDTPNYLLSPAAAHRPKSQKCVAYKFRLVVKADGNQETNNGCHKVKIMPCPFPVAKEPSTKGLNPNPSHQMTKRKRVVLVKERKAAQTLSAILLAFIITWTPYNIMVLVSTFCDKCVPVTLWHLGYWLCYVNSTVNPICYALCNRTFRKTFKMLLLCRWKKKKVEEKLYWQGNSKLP
Chain of 5-hydroxytryptamine receptor 7 (Homo sapiens) (P34969 whole entry): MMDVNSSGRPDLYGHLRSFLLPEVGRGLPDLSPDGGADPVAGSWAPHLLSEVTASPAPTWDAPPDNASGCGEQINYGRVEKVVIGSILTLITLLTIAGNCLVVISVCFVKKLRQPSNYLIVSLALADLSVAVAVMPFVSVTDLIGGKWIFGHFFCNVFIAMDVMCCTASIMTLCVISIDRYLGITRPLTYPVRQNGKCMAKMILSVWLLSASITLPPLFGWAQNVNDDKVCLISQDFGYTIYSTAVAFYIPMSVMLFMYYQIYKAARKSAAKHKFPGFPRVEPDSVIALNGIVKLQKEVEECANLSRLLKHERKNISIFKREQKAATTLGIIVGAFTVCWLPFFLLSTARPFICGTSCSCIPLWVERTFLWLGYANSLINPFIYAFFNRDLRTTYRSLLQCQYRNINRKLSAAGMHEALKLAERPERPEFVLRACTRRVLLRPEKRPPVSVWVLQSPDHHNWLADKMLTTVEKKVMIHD

## N=c1c2c(-c3ccccc3)c(-c3ccccc3)n(Cc3ccccc3)c2ncn1[C@H]1CC[C@H](O)CC1 [ML-246]
[1]
  Activity: < 50%
[2]
  Tmax: 30 min
[3]
  Ki: 3.41 µM
[4]
  Activity: Dde
[5]
  Activity: Dde
[6]
  Activity: Dde
[7]
  Activity: < 50%
[8]
  Activity: Dde
[9]
  Activity: Dde
[10]
  Activity: < 50%
[11]
  Ki: 0.244 µM
[12]
  Ki: 3.26 µM
[13]
  Activity: Dde
[14]
  Cmax: 6.17 µM
[15]
  Activity: Dde
[16]
  Activity: < 50%
[17]
  Activity: < 50%
[18]
  Activity: Dde
[19]
  Activity: Dde
[20]
  Activity: < 50%
[21]
  Activity: Dde
[22]
  Activity: Toxic
[23]
  Activity: Dde
[24]
  Activity: < 50%
[25]
  Activity: < 50%
[26]
  Activity: Dde
[27]
  Activity: Active
[28]
  Activity: Dde
[29]
  Activity: < 50%
[30]
  Activity: < 50%
[31]
  Activity: Dde
[32]
  Activity: < 50%
[33]
  AUC: 231.77 µM·h
[34]
  Activity: Dde
[35]
  Activity: Dde
[36]
  Activity: Active
[37]
  Activity: Dde
